Screens (PubChem BioAssay)
PKA-R2B act: activates the human PKA-R2B holoenzyme complex. P22694+P31323. 0.079% of 340,000 active. AID 504700. activation, % at 11.4 µM. PKA-R2B holoenzyme dissociation, Cy5-IP20 fluorescence polarization; R2B truncated from residue 108, S112A mutant; 0% DMSO only, 100% 113 µM cGMP;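 active = activation above a cutoff set at the mean over all compounds plus 3 SD, cut at about 18% in these data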;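 note: higher means more holoenzyme dissociation and a rise in polarization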
HNF4A DNA FP: change in binding of human HNF4 alpha to DNA. HNF4a-FITC DNA binding, fluorescence polarization, 1 h. activity change, % at 10 µM. 0.3% of 360,000 active. AID 1224865; in the data active = activity change above about 30%, passing the limit was not always enough
Rpn11 inh: inhibitors of human proteasome Rpn11 | human 26S proteasome, Ub4-pepOG fluorescence polarization; 20S core pre-blocked with epoxomicin | 0.59% of 360,000 active | O00487 | calls only at 20 µM | AID 588493;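 active = inhibition at 20 µM, scaled to each plate's controls, above about 33%, limit read from the data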
Target sequence (O00487 whole entry, looked up): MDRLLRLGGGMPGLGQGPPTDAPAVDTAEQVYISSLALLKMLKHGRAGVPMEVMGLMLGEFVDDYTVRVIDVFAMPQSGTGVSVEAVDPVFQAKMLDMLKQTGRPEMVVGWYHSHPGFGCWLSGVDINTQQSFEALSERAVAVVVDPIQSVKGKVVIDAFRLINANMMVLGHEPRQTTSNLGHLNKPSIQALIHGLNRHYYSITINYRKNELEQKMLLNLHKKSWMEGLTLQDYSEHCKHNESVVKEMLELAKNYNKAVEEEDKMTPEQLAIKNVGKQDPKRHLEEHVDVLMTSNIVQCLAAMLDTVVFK
CSN deneddyl inh: CSN deneddylation inhibition | 0.38% of 360,000 active | Purified CSN, SCF-Nedd8-OG deneddylation, fluorescence polarization | AID 651999 | Q92905 | inhibition, % at 12.5 µM;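 active = pattern-corrected inhibition above about 35%, with an unprinted fluorescence ratio check between 0.5 and 1.5, limit read from the data, passing the limit was not always enough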
Target sequence (Q92905 whole entry, looked up, one chain of several): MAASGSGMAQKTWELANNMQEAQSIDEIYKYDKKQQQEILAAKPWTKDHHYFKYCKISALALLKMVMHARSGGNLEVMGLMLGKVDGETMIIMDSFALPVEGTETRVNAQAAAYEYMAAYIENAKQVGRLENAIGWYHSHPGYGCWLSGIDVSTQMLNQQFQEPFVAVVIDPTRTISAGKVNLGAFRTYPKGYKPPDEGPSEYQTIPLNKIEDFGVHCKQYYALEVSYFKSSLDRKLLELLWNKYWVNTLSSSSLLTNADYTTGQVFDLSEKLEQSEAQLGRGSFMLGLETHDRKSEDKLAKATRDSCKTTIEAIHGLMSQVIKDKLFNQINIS
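Test system: purified human Csn5 enzyme expressed in HEK293T cells. Amount: 0.24 nM enzyme. Reagent: SCFSkp2-Nedd8OG substrate at 10 nM final. Schedule: 90 min incubation of compound, enzyme and substrate at room temperature. Detection: fluorescence polarization. Read-out: % inhibition of substrate cleavage by Csn5.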
TPT1 inhibitor: inhibitors of Candida albicans tRNA 2'-phosphotransferase TPT1; inhibition, % at 5 µM; AID 1962; 0.81% of 300,000 active; recombinant caTPT1, FP RNA substrate dephosphorylation;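 active = inhibition above the mean of all tested compounds plus 3 SD, set per screening campaign, cut at about 24% in these data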
PKA-R1A activ: activates the PKA-R1A holoenzyme complex | 0.083% of 340,000 active | AID 504707 | PKA-R1A dissociation, Cy5-IP20 fluorescence polarization; scaled: DMSO 0%, 113 µM cGMP 100% | activation, % at 11.4 µM;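 active = percent activation above the mean of all tested compounds plus 3 SD, cut at about 19% in these data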;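 note: higher means more PKAc released from R1A so a rise in polarization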
Rpn11 inh conf: confirmation of human proteasome Rpn11 inhibitors | inhibition, % at 20 µM | 29% of 1,900 active | purified human 26S proteasome, Ub4-pepOG fluorescence polarization; proteasome pretreated with epoxomicin | shares compounds with Rpn11 inh
MMP-2 inh: MMP-2 (human) inhibition counter-screen. shares compounds with Rpn11 inh. recombinant MMP-2, FRET peptide cleavage fluorescence. inhibition, % at 20 µM. 4% of 1,900 active. AID 602330;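 note: human MMP-2 activated beforehand with APMA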
Thrombin FP: counter-screen for RPN11 inhibitors: inhibition of bovine thrombin; shares compounds with Rpn11 inh; bovine thrombin cleavage of Ub4-pepOG, fluorescence polarization; inhibition, % at 20 µM; 13% of 1,900 active; AID 602333;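 active = mean inhibition at least 40% at 20 µM, or signal 3 deviations below plate average, so some actives read negative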
Each line names hits and unclear results; the compound was inactive in the other large screens (follow-up assays come after a bar, where shown); ! = repeats disagree. Compounds with a hit are over-represented: about 1.6% of the library has one in this group of screens. Cut-off read from the data, not from the text of the source, unless noted: active = inhibition above about 40%; inactive = the rest.

Cc1ccc(-c2nc(Nc3cccc(C)c3)sc2CC(=O)O)cc1	none
CCn1nc(CC(=O)O)c2ccccc2c1=O	Rpn11 inh active | Rpn11 inh conf inactive | MMP-2 inh inactive | Thrombin FP inactive
COC(=O)[C@@]1(Cc2ccc(F)cc2)[C@H]2c3cc(C(=O)N4CCCC4)n(CCc4c[nH]c5ccccc45)c3C[C@H]2CN1C(=O)c1ccccc1	none (no result: PKA-R2B act, Rpn11 inh, TPT1 inhibitor, PKA-R1A activ)
CCOc1nc(N=C(N)N)nc2c(C)cccc12	Rpn11 inh active | Rpn11 inh conf inactive | MMP-2 inh inactive | Thrombin FP inactive
CCn1c2ccccc2c2cc(/C(C)=N/O)ccc21	none
Cc1nnc(NC(=O)C2CC(=O)N(c3ccccc3)C2)s1 (stereo unspecified)	none
COc1ccccc1NC(=O)Nc1nc(CC(=O)Nc2cc(F)ccc2F)cs1	Rpn11 inh active | Rpn11 inh conf inactive | MMP-2 inh inactive | Thrombin FP inactive
CCCCNc1ccc(C(CC(N)=O)NC(=O)Cc2cccc3ccccc23)cc1[N+](=O)[O-] (stereo unspecified)	none
COC(=O)[C@@H]1[C@H](CCc2ccccc2)NC(=O)N(Cc2ccccc2)[C@@H]1C	none
Cn1c(=O)oc2cc(S(=O)(=O)N3CCN(c4ccccc4F)CC3)ccc21	Rpn11 inh active | Rpn11 inh conf 71 | MMP-2 inh inactive | Thrombin FP inactive
CCN1C(=O)c2cccc3c(NC(=O)c4ccc(S(=O)(=O)N5CCOCC5)cc4)ccc1c23	Rpn11 inh active | Rpn11 inh conf inactive | MMP-2 inh inactive | Thrombin FP inactive
COc1ccccc1NC(=O)Nc1nc(CC(=O)Nc2cccc(F)c2)cs1	none
O=C1c2cccc3cccc(c23)C(=O)N1c1ccc2ncccc2c1	Rpn11 inh active | Rpn11 inh conf 41.4 | MMP-2 inh inactive | Thrombin FP inactive
COc1cc(OC)cc(C(=O)c2c(C)c(C#N)c3ccccn23)c1	none (no result: TPT1 inhibitor)
COc1cccc(CNC(=O)c2cc(=O)[nH]c3ccc(S(=O)(=O)N4CCOCC4)cc23)c1	none (no result: TPT1 inhibitor)
COc1ccc2oc(C(=O)Nc3nc(-c4ccccn4)cs3)c(C)c2c1	Rpn11 inh active | Rpn11 inh conf 52 | MMP-2 inh inactive | Thrombin FP inactive
COc1ccc(CC(=O)Nc2cccc(/C(C)=N/NC(=O)C3(C)CC3(Br)Br)c2)cc1 (stereo unspecified)	none
COc1ccccc1N1CC(C(=O)NCC2COc3ccccc3O2)CC1=O (stereo unspecified)	none (no result: TPT1 inhibitor)
C[C@H](CO)N1C[C@H](C)[C@@H](CN(C)S(=O)(=O)c2ccc(F)cc2)Oc2ccc(NC(=O)NC3CCCCC3)cc2C1=O	none (no result: TPT1 inhibitor)
COc1ccccc1/C=C(/NC(=O)c1ccc(Cl)cc1Cl)C(=O)O	none
CCOc1ccccc1NS(=O)(=O)c1cn(C)nc1C	Rpn11 inh active | Rpn11 inh conf inactive | MMP-2 inh inactive | Thrombin FP inactive
CCc1ccc(-c2nc(CN3CCC(C(=O)NCCN(CC)c4ccccc4)CC3)c(C)o2)cc1	none
O=C1NC(=S)SC1=Cc1cc(Br)ccc1O	HNF4A DNA FP 80, Rpn11 inh active (no result: TPT1 inhibitor) | Rpn11 inh conf inactive | MMP-2 inh inactive | Thrombin FP inactive
COc1ccc(CN2C(=O)c3cccnc3C2Nc2ccc(C)cc2)cc1 (stereo unspecified)	Rpn11 inh active | Rpn11 inh conf inactive | MMP-2 inh inactive | Thrombin FP inactive
CCN1/C(=C\C(=S)Nc2ccccc2)Sc2ccccc21	none
Cc1cc(/C=N/NC(=O)C(O)(c2ccccc2)c2ccccc2)c(C)n1-c1ccc(C(=O)O)cc1	none
COc1ccc(NC(=O)c2ccc(C)cc2Cl)c([N+](=O)[O-])c1	Rpn11 inh active | Rpn11 inh conf inactive | MMP-2 inh inactive | Thrombin FP inactive
CCNc1nc(-c2cc(C)n(Cc3ccco3)c2C)cs1	none
COc1ccc(-c2ccc3sc4ccccc4c(=O)c3c2)cn1	Rpn11 inh active | Rpn11 inh conf inactive | MMP-2 inh inactive | Thrombin FP inactive
CC(C)N1CCc2c(sc(NC(=O)c3nc4ccccc4s3)c2C(N)=O)C1	Rpn11 inh active | Rpn11 inh conf inactive | MMP-2 inh inactive | Thrombin FP inactive
CN(C)c1ccc(C=C2SC(=S)N(Cc3ccco3)C2=O)cc1	none (not shown: Rpn11 inh, TPT1 inhibitor)
Cc1ccc(S(=O)(=O)N2[C@@H](CO)CO[C@H]2CC(=O)c2ccccc2)cc1	none (no result: PKA-R2B act, Rpn11 inh, TPT1 inhibitor, PKA-R1A activ)
CN(C)/C=C1\Oc2ccc3ccccc3c2C1=O	none
Cc1ccc(C(=O)O)cc1-c1ccc(C=C2C(=O)c3ccccc3C2=O)o1	Rpn11 inh active, TPT1 inhibitor 30 | Rpn11 inh conf inactive | MMP-2 inh inactive | Thrombin FP inactive
O=C(NC12CC3CC(CC(C3)C1)C2)N1CCC(O)CC1	Rpn11 inh active | Rpn11 inh conf inactive | MMP-2 inh inactive | Thrombin FP inactive
O=C1CC(/C=C/c2ccco2)=Nc2ccccc2N1	none
Cc1ccc(S(=O)Cc2ccc(C(=O)N3CCN(C(=O)c4ccco4)CC3)o2)cc1 (stereo unspecified)	none
CC1(C(=O)O)Sc2[nH]c(=O)sc2C2c3ccccc3OC(=O)C21 (stereo unspecified)	HNF4A DNA FP 39, Rpn11 inh active | Rpn11 inh conf inactive | MMP-2 inh inactive | Thrombin FP inactive
Cc1ccc(NC(=O)CN(C)C(=O)c2cccnc2Nc2cccc(C(F)(F)F)c2)cc1	none
CCOc1ccc(-c2csc3ncn(-c4ccc(OC)cc4)c(=O)c23)cc1	none
Cc1cc(C)n2nc(Sc3ncccc3[N+](=O)[O-])nc2n1	Rpn11 inh active (no result: PKA-R2B act, PKA-R1A activ) | Rpn11 inh conf inactive | MMP-2 inh inactive | Thrombin FP inactive
CCOc1ccc(C(=O)N/N=C/c2cc(Cl)ccc2[N+](=O)[O-])cc1	Rpn11 inh active | Rpn11 inh conf 41 | MMP-2 inh inactive | Thrombin FP inactive
O=C(COc1ccc(/C=N/NC(=O)c2cc3ccccc3o2)cc1Br)Nc1ccccc1	Rpn11 inh active, CSN deneddyl inh 125 | Rpn11 inh conf 41 | MMP-2 inh inactive | Thrombin FP inactive
